Screens from PubChem BioAssay.
RBBP9 inh = blocks human serine hydrolase RBBP9. O75884. recombinant RBBP9, FP-Rh probe fluorescence polarization. inhibition, % at 7.94 µM. 220,000 compounds, 0.2% hits;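 active means inhibition above the campaign mean of all tested compounds plus 3 SD, cut at about 14% in these data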
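Measured by – fluorescence polarization · Test system – RBBP9 protein · Input – 2.5 µM RBBP9 dispensing solution, before mixing · Measure – percent inhibition from mP, scaled between DMSO and no-protein wells · Benchmarks – DMSO-treated enzyme wells and wells lacking RBBP9 · Times – preincubation 30 min plus labeling 45 min at 25 °C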
Wee1 stabilizer = inhibitors of human Wee1 degradation | P30291 | 220,000 compounds, 1.2% hits | reporter increase, % at 5 µM | HeLa Luc-Wee1K328M stability, luciferase luminescence; 100% = proteasome inhibitor MG132 effect;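 active means activation above the mean of all tested compounds plus 3 SD, set per screening run, cut at about 8.8% in these data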;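 further: cells exposed to compound for 20 h before luminescence read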
Target sequence (P30291 whole entry K328M): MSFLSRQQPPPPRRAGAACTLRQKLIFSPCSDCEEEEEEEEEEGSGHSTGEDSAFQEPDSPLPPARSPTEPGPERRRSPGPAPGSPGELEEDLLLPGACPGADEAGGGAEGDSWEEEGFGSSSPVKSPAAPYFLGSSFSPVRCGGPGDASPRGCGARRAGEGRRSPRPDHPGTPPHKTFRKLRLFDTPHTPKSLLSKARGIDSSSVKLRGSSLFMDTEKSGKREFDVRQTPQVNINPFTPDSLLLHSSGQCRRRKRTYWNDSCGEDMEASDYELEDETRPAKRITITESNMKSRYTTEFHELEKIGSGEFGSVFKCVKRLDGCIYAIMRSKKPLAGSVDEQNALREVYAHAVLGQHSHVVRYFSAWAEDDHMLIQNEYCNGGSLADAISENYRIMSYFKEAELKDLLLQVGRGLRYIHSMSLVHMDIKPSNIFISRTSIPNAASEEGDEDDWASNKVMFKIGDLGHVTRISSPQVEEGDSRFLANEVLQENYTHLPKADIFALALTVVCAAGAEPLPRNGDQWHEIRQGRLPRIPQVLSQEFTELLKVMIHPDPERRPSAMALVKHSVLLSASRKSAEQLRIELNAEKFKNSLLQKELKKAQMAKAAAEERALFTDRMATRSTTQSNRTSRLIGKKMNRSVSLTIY
zVAD death inh = blocks zVAD induced death of L929 cells; L929 zVAD necroptosis rescue, ATP luminescence, 24 h; with zVAD 60 µM; viability rescue, % at 10 µM; 220,000 compounds, 0.38% hits; AID 1377;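 active means activation, scaled between plate controls, above about 75%, limit read from the data; inactive means activation under that limit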
PfM18AAP inh-1 = PfM18AAP enzyme inhibition | recombinant PfM18AAP, H-Glu-NHMec fluorogenic cleavage | inhibition, % at 7.35 µM | 290,000 compounds, 1.2% hits | AID 1822;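 active means inhibition above the campaign mean inhibition over all tested compounds plus 3 SD, cut at about 28% in these data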
p97 ATPase inh = blocks human p97 ATPase activity | P55072 | recombinant p97 ATPase, Kinase-Glo ATP luminescence, 3 h | inhibition, % at 8 µM | 220,000 compounds, 0.42% hits; in the data active means inhibition above about 15%
TNF death inh = blocks TNF-alpha induced death of Jurkat FADD-/- cells; Jurkat FADD-/- TNF necroptosis rescue, ATP luminescence, 24 h; 0 = TNF only, 100 = no-TNF cells; activation (protection from cell death), % at 10 µM; 220,000 compounds, 0.068% hits;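 active means activation, meaning protection from cell death, of at least 50% relative to plate controls; inactive means activation below 50%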;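 further: necroptosis triggered by 40 ng/mL TNF-alpha added together with compound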
PfM18AAP inh-2 = confirmation of Plasmodium falciparum M18 aspartyl aminopeptidase inhibitors. shares compounds with PfM18AAP inh-1. recombinant PfM18AAP, H-Glu-NHMec fluorogenic cleavage. inhibition, % at 7.35 µM. 2,400 compounds, 28% hits;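 active means mean inhibition over replicate wells above the hit cutoff set for the earlier primary screen, cut at about 29% in these data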
CTSL1 counter = Cathepsin L (human) inhibition, confirmation; inhibition, % at 5.96 µM; shares compounds with PfM18AAP inh-1; purified cathepsin L1, Z-Leu-Arg-MCA fluorescence; 2,400 tested, under 10 active;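 active means average inhibition across replicates above the hit cutoff set in the earlier primary screen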
Hits are given with their value. A selection: hits, their analogues and other compounds. The true share with any hit is near 2.7%.

Screening CCC(=O)NNc1nc2c(F)cc(F)cc2s1 returned RBBP9 inh inactive, Wee1 stabilizer inactive, zVAD death inh inactive, PfM18AAP inh-1 44, p97 ATPase inh 16, TNF death inh inactive, PfM18AAP inh-2 inactive and CTSL1 counter inactive.
NNc1nc(-c2ccccc2)c2cc(Br)ccc2n1 was read as PfM18AAP inh-1 35, PfM18AAP inh-2 inactive and CTSL1 counter inactive.
`S=C(NCCCN1CCOCC1)NCCCN1CCOCC1` gave RBBP9 inh inactive, Wee1 stabilizer inactive, zVAD death inh inactive, PfM18AAP inh-1 39.4, p97 ATPase inh inactive, TNF death inh inactive, PfM18AAP inh-2 inactive and CTSL1 counter inactive.
O=c1cc(CN2CCN(Cc3ccccc3)CC2)c2ccc(O)c(O)c2o1 was read as PfM18AAP inh-1 48, PfM18AAP inh-2 inactive and CTSL1 counter inactive.
`COC(=O)c1cc(NS(=O)(=O)c2ccc(NC(C)=O)cc2)ccc1Cl` gave RBBP9 inh inactive, Wee1 stabilizer inactive, zVAD death inh inactive, PfM18AAP inh-1 inactive, p97 ATPase inh inactive and TNF death inh inactive.
COCCCNC(=O)Cn1cc(C(C)=O)c2ccccc21 was read as RBBP9 inh inactive, Wee1 stabilizer inactive, zVAD death inh inactive, PfM18AAP inh-1 inactive, p97 ATPase inh inactive and TNF death inh inactive.
For COC(=O)C1=C(C)NC(=S)NC1c1ccc(-c2cc(Cl)ccc2Cl)o1 (centres undefined) the results were RBBP9 inh inactive, Wee1 stabilizer inactive, zVAD death inh inactive, PfM18AAP inh-1 36, p97 ATPase inh inactive, TNF death inh inactive, PfM18AAP inh-2 inactive and CTSL1 counter inactive.
`N#Cc1c(Cl)nsc1NN` gave RBBP9 inh inactive, Wee1 stabilizer inactive, zVAD death inh inactive, PfM18AAP inh-1 39, p97 ATPase inh inactive, TNF death inh inactive, PfM18AAP inh-2 29 and CTSL1 counter inactive.
Screening CCCCc1cc(=O)oc2cc(O)ccc12 returned RBBP9 inh inactive, Wee1 stabilizer inactive, zVAD death inh inactive, PfM18AAP inh-1 inactive, p97 ATPase inh inactive and TNF death inh inactive.
Screening CC(=O)c1c(C)[nH]c(C(=O)NCc2cccs2)c1C returned RBBP9 inh inactive, Wee1 stabilizer inactive, zVAD death inh inactive, PfM18AAP inh-1 inactive, p97 ATPase inh inactive and TNF death inh inactive.
CSc1ccc(C(=S)N2CCCCCC2)cc1 was read as PfM18AAP inh-1 inactive.
O=C(c1ccco1)N1CCN(Cc2nnnn2C2CCCCC2)CC1 was read as PfM18AAP inh-1 inactive.
For COc1ccc(CCNCc2cc(C)n(-c3ccc(OC)cc3)c2C)cc1 the results were PfM18AAP inh-1 42, PfM18AAP inh-2 inactive and CTSL1 counter inactive.
For O=C(NNC(=S)NC(=O)c1cccnc1)c1ccc(Cl)cc1 the results were RBBP9 inh inactive, Wee1 stabilizer inactive, zVAD death inh inactive, PfM18AAP inh-1 39, p97 ATPase inh inactive, TNF death inh inactive, PfM18AAP inh-2 inactive and CTSL1 counter inactive.
`O=S(=O)(NCc1ccccc1)c1ccc(Cl)cc1` gave RBBP9 inh inactive, Wee1 stabilizer inactive, zVAD death inh inactive, PfM18AAP inh-1 inactive, p97 ATPase inh inactive and TNF death inh inactive.
For Cc1noc(C)c1C(=O)NNc1cc(Cl)ccc1Cl the results were RBBP9 inh inactive, Wee1 stabilizer inactive, zVAD death inh inactive, PfM18AAP inh-1 36, p97 ATPase inh inactive, TNF death inh inactive, PfM18AAP inh-2 inactive and CTSL1 counter inactive.
`CC1(C)CC(=O)C(C(=S)Nc2ccccc2)=C(NC2CC(C)(C)NC(C)(C)C2)C1` gave RBBP9 inh inactive, Wee1 stabilizer inactive, zVAD death inh inactive, PfM18AAP inh-1 47.1, p97 ATPase inh inactive, TNF death inh inactive, PfM18AAP inh-2 inactive and CTSL1 counter inactive.
COC(=O)CCN1CCc2cc(N=Nc3ccc([N+](=O)[O-])cc3)ccc21 was read as RBBP9 inh inactive, Wee1 stabilizer inactive, zVAD death inh inactive, PfM18AAP inh-1 inactive, p97 ATPase inh inactive and TNF death inh inactive.
`Oc1ccc(/C=N/N2CCN(C3c4ccccc4-c4ccccc43)CC2)cc1O` gave RBBP9 inh inactive, Wee1 stabilizer inactive, zVAD death inh inactive, PfM18AAP inh-1 50, p97 ATPase inh inactive, TNF death inh inactive, PfM18AAP inh-2 36 and CTSL1 counter inactive.
`O=S(=O)(O)c1cc(O)c2c(O)c(N=Nc3cc(Cl)ccc3O)c(S(=O)(=O)O)cc2c1` gave PfM18AAP inh-1 45, PfM18AAP inh-2 29 and CTSL1 counter inactive.
`Cc1cccc2c(-c3ccccc3)cc(=O)[nH]c12` gave RBBP9 inh inactive, Wee1 stabilizer inactive, zVAD death inh inactive, PfM18AAP inh-1 inactive, p97 ATPase inh inactive and TNF death inh inactive.
`O=C(COC(=O)Cn1cnc2ccccc21)Nc1cc(S(=O)(=O)N2CCOCC2)ccc1Cl` gave RBBP9 inh inactive, Wee1 stabilizer inactive, zVAD death inh inactive, PfM18AAP inh-1 inactive, p97 ATPase inh inactive and TNF death inh inactive.
COc1cc(N=c2ssnc2Cl)cc(OC)c1OC was read as RBBP9 inh inactive, Wee1 stabilizer inactive, zVAD death inh inactive, PfM18AAP inh-1 39, p97 ATPase inh inactive, TNF death inh inactive, PfM18AAP inh-2 inactive and CTSL1 counter inactive.
Screening CCCCCC(=O)NNC(=S)NC(=O)c1cccc([N+](=O)[O-])c1 returned RBBP9 inh inactive, Wee1 stabilizer inactive, zVAD death inh inactive, PfM18AAP inh-1 35, p97 ATPase inh inactive, TNF death inh inactive, PfM18AAP inh-2 inactive and CTSL1 counter inactive.
For CCc1ccccc1NC(=O)NNC(=O)c1ccc2ccccc2c1O the results were PfM18AAP inh-1 38.9, PfM18AAP inh-2 inactive and CTSL1 counter inactive.
Screening CSC(=S)N/N=C(\C)c1ccccc1 returned RBBP9 inh inactive, Wee1 stabilizer inactive, zVAD death inh inactive, PfM18AAP inh-1 inactive, p97 ATPase inh inactive and TNF death inh inactive.
Screening CCNC(=S)NNc1nncc2ccccc12 returned RBBP9 inh inactive, Wee1 stabilizer inactive, zVAD death inh inactive, PfM18AAP inh-1 35.8, p97 ATPase inh inactive, TNF death inh inactive, PfM18AAP inh-2 inactive and CTSL1 counter inactive.
For Cc1cccc(C(=O)NC(=S)NNC(=O)Cc2ccccc2)c1 the results were RBBP9 inh inactive, Wee1 stabilizer inactive, zVAD death inh inactive, PfM18AAP inh-1 38, p97 ATPase inh inactive, TNF death inh inactive, PfM18AAP inh-2 inactive and CTSL1 counter inactive.
`Cc1cccc2c(C(=O)n3cccn3)cc(-c3ccccc3Cl)nc12` gave RBBP9 inh inactive, Wee1 stabilizer inactive, zVAD death inh inactive, PfM18AAP inh-1 inactive, p97 ATPase inh inactive and TNF death inh inactive.
CN(CC(=O)Nc1ccncc1)S(=O)(=O)c1ccc(Br)cc1 was read as RBBP9 inh inactive, Wee1 stabilizer inactive, zVAD death inh inactive, PfM18AAP inh-1 inactive, p97 ATPase inh inactive and TNF death inh inactive.
